Data: publication PMC5615838 (Toxicology Reports, 2016)

Columns and labels:
[1] = tested on: GPCRs, ion channels, nuclear receptors, transporters; assay: lead profiling receptor screen; assay type: binding; details: 10 μM
hERG = hERG (Homo sapiens, UniProt Q12809); assay: hERG electrophysiology; assay type: cell-based
CYP1A2 = molecular target: T1, CYP1A2 (Homo sapiens, UniProt P05177); assay: CYP inhibition, LC–MS/MS assay in human liver microsomes; assay type: in vitro ADME; details: pooled human liver microsomes, probe phenacetin
T1 sequence (P05177 1-516): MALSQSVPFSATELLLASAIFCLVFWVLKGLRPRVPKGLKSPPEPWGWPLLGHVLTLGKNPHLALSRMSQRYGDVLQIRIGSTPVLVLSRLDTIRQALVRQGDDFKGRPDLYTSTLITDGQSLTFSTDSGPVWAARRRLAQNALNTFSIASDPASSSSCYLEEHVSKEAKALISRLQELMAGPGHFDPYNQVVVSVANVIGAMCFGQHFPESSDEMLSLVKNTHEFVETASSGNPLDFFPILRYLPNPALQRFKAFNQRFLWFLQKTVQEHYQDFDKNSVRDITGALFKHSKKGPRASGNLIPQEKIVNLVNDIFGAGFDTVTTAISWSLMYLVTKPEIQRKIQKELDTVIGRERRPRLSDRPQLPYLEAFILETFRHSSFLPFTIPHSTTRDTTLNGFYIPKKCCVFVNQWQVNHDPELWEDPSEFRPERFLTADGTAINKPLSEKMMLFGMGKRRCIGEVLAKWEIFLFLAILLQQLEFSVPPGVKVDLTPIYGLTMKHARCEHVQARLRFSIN
Method in brief: (§1)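 Follow-up CYP panel in pooled human liver microsomes with CYP-specific probe substrates; CYP-specific metabolites quantified by LC-MS/MS. Test compound at 10 μM. Percent inhibition reported.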

CYP2C9 = CYP2C9 (Homo sapiens, UniProt P11712); assay: as above; assay type: in vitro ADME; details: pooled human liver microsomes, probe tolbutamide
Chain of CYP2C9 (P11712 whole entry): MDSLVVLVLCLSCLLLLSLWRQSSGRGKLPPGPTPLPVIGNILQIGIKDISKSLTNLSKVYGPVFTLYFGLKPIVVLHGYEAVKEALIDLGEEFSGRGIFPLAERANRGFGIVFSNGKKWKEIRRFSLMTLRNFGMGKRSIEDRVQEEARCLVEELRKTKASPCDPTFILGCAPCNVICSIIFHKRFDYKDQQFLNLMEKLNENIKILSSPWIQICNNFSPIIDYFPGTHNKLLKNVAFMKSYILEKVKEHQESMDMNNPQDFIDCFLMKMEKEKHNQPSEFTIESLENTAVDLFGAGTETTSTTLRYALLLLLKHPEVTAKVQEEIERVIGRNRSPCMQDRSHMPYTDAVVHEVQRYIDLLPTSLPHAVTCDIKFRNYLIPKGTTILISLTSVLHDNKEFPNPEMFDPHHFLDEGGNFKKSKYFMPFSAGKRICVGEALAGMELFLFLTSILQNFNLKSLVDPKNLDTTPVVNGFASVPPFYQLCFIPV
Method in brief: as §1

CYP2C19 = CYP2C19 (Homo sapiens, UniProt P33261); assay: as above; assay type: in vitro ADME; details: pooled human liver microsomes, probe S-mephenytoin
Chain of CYP2C19 (P33261 whole entry): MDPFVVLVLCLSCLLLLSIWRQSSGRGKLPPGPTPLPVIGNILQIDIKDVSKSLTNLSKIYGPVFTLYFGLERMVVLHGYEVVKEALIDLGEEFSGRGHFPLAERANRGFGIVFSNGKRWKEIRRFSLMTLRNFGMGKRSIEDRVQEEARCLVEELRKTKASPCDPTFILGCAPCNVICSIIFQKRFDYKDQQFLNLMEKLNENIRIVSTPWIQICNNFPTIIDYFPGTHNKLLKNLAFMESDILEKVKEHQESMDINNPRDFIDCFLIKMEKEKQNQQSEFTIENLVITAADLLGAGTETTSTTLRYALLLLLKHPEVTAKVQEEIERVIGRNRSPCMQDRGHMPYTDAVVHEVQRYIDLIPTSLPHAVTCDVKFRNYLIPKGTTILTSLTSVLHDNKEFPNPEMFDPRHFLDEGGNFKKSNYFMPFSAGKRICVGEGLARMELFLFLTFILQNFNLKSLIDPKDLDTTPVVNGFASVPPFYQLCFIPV
Method in brief: as §1

CYP2D6 = CYP2D6 (Homo sapiens, UniProt P10635); assay: as above; assay type: in vitro ADME; details: pooled human liver microsomes, probe bufuralol
Chain of CYP2D6 (P10635 whole entry): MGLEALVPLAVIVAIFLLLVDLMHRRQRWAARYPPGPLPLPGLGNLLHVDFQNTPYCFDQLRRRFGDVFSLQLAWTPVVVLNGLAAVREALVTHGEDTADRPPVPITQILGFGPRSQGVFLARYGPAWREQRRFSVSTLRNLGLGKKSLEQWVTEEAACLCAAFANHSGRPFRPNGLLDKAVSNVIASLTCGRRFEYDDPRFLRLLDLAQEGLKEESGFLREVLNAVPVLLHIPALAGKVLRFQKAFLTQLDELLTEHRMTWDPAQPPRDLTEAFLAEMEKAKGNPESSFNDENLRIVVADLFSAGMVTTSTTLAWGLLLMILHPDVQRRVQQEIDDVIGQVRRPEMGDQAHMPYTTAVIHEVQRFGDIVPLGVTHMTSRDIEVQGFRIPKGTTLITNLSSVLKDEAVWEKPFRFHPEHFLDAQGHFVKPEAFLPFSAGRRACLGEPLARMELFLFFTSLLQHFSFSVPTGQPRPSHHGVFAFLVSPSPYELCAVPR
Method in brief: as §1

CYP3A4 = CYP3A4 (Homo sapiens, UniProt P08684); assay: as above; assay type: in vitro ADME; details: pooled human liver microsomes, probe midazolam
Chain of CYP3A4 (P08684 whole entry): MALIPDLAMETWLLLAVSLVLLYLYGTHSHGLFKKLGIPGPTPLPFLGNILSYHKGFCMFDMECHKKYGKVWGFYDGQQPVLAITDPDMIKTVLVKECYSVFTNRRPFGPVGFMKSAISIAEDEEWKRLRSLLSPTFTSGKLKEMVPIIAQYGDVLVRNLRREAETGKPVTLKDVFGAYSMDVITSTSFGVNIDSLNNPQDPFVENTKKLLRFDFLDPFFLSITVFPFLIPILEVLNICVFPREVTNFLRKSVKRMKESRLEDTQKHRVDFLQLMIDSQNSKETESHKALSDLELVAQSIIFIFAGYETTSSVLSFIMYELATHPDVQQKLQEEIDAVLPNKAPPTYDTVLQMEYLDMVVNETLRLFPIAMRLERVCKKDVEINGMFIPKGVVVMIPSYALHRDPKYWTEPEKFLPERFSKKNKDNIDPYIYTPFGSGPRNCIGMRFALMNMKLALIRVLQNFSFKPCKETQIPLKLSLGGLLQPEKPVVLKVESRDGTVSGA
Method in brief: as §1

[2] = in vitro metabolism in rat liver microsomes; assay type: in vitro ADME; details: 50 μM, 120 min
[3] = pharmacokinetics and oral bioavailability of S6821; assay type: in vivo, rat
[4] = tested on: S. typhimurium strains TA98, TA100, TA1535, TA1537 and E. coli strain WP2 uvrA; assay: bacterial reverse mutation test; assay type: cell-based, Salmonella typhimurium, Escherichia coli; details: 50–5000 μg/plate, plate incorporation and pre-incubation, ±S9
bone marrow PCEs = assay: in vivo micronucleus assay; set-up: species or system mouse; details: 500, 1000, 2000 mg/kg bw/day (oral), 2 days, male CD-1 mice
[5] = 28-day dose-range finding toxicity study, diet; assay type: in vivo, rat; details: 28 days
Method in brief: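 Crl:CD(SD) rats, 5/sex/group, fed test compound in the diet at 10, 30 or 100 mg/kg bw/day for 28 days, with a vehicle-diet control group of 5/sex. Assessed survival, clinical signs, body weight, food consumption, hematology, clinical chemistry, organ weights and gross pathology. Livers examined microscopically in the 0 and 100 mg/kg bw/day groups.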

[6] = 90-day subchronic toxicity study, diet; assay type: in vivo, rat
Method in brief: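 Sprague-Dawley Crl:CD(SD) rats, 20/sex/group, received test compound continuously in the diet at 0, 10, 30 or 100 mg/kg bw/day for 90 consecutive days. Body-weight gain and food consumption were monitored. Clinical signs were recorded throughout treatment.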

[7] = dose range-finding developmental toxicity study; assay type: in vivo, rat; details: 125, 250, 500, 1000 mg/kg bw/day oral gavage, gestation days 6-20
[8] = JECFA SPET dietary exposure estimate; set-up: species or system human; details: 28- and 90-day toxicology studies
[9] = tested on: human peripheral blood lymphocytes; assay: in vitro chromosome aberration test; details: 200–1300 μg/mL, 3 or 21 hr exposure, ±S9
[10] = male, Sprague-Dawley, rat, plasma, iv, 1 mg/kg
[11] = male, Sprague-Dawley, rat, plasma, po, 10 mg/kg
[12] = male, Sprague-Dawley, rat, plasma, po, 30 mg/kg
[13] = male, Sprague-Dawley, rat, plasma, po, 100 mg/kg

Chain of hERG (Q12809 whole entry): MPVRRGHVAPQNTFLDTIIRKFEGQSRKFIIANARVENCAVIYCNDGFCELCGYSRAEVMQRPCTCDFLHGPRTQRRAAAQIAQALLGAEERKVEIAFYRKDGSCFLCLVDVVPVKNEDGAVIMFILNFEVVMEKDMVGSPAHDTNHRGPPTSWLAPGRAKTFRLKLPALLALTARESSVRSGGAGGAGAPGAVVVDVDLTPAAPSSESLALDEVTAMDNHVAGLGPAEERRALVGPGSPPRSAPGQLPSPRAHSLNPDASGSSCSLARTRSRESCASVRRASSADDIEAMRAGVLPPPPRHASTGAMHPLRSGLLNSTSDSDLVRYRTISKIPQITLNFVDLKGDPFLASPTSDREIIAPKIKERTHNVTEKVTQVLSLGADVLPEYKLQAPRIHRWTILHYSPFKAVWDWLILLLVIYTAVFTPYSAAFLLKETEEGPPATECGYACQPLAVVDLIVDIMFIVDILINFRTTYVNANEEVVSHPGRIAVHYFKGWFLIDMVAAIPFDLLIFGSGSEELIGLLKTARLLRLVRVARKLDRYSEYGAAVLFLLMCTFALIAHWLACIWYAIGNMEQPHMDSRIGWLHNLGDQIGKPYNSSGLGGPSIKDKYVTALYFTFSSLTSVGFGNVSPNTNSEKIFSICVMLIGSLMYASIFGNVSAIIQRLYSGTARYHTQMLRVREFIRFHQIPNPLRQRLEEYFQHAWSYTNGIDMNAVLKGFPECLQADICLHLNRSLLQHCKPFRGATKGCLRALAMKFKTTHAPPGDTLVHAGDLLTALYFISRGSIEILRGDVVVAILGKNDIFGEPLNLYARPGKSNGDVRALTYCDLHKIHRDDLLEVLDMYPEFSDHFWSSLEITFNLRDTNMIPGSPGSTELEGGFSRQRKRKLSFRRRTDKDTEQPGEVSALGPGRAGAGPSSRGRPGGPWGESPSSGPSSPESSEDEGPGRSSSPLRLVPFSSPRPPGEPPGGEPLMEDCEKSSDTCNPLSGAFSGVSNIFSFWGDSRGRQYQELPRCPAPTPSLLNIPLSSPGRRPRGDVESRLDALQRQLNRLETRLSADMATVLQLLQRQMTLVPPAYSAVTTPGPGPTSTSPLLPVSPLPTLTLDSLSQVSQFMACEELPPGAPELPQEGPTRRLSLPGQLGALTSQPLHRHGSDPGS

With `Cc1noc(C)c1Cn1cc(N2C(=O)CN(Cc3cccc(O)c3)C2=O)cn1` [S6821, 3-(1-((3,5-dimethylisoxazol-4-yl)methyl)-1H-pyrazol-4-yl)-1-(3-hydroxybenzyl)imidazolidine-2,4-dione] the “significant responses (≥50% inhibition or stimulation)” value [1] was “No significant responses”, the inhibition at 10 µM (hERG) was under 10% and the inhibition at 10 µM (CYP1A2) was 18%. For the same compound, the inhibition at 10 µM (CYP2C9) was -3%, the inhibition at 10 µM (CYP2C19) was 8% and the inhibition at 10 µM (CYP2D6) was -2%. The inhibition at 10 µM (CYP3A4) was 4%, the “parent S6821 remaining, peak area % of time 0” value [2] was 56% and the AUC0-last/dose ([3]; iv 1.0 mg/kg bw S6821) was 161 ng·h/mL/mg/kg. For the same compound, the “Vss, times the total body water volume in the rat” value ([3]; iv, body water 668 mL/kg) was 0.84 times, the “CL as % of hepatic blood flow in the rat” value ([3]; iv, hepatic blood flow 55.2 mL/min/kg) was 190% and the AUC(0-t) [3, 10] was 161 ng·h/mL. It also gave a Cmax [3, 10] of 619 ng/mL, a Tmax [3, 10] of 4.8 min and a Vd [3, 10] of 0.563 L/kg. It also gave a clearance [3, 10] of 105 mL/min/kg, a half-life [3, 10] of 6 min and an AUC(0-t) [3, 11] of 28 ng·h/mL. For the same compound, the Cmax [3, 11] was 12.3 ng/mL, the Tmax [3, 11] was 30 min and the bioavailability [3, 11] was 1.74%. It also gave a half-life [3, 11] of 120 min, an AUC(0-t) [3, 12] of 201 ng·h/mL and a Cmax [3, 12] of 38.5 ng/mL. It also gave a Tmax [3, 12] of 30 min, a bioavailability [3, 12] of 4.16% and a half-life [3, 12] of 426 min. For the same compound, the AUC(0-t) [3, 13] was 410 ng·h/mL, the Cmax [3, 13] was 68.1 ng/mL and the Tmax [3, 13] was 30 min. It also gave a bioavailability [3, 13] of 2.55%, a half-life [3, 13] of 258 min and an AUC0-last/dose ([3]; oral gavage 10 mg/kg bw S6821) of 2.80 ng·h/mL/mg/kg. For the same compound, the AUC0-last/dose ([3]; oral gavage 30 mg/kg bw S6821) was 6.70 ng·h/mL/mg/kg, the AUC0-last/dose ([3]; oral gavage 100 mg/kg bw S6821) was 4.10 ng·h/mL/mg/kg and the “Reverse mutation (in vitro), Result” value [4] was “Negative”. The “Micronucleus formation (in vivo), Result” value (bone marrow PCEs) was “Negative”, the MTD ([5]; 10, 30, 100 mg/kg bw/day food ad-mix, male & female) was over 100 mg/kg bw/day and the Findings ([5]; up to 100 mg/kg bw/day) was “No test-article related findings”. For the same compound, the NOAEL ([6]; 10, 30, 100 mg/kg bw/day food ad-mix, 90 days, both sexes) was 100 mg/kg bw/day, the NOEL ([6]; 90 days, females) was 100 mg/kg bw/day and the NOEL ([6]; 90 days, males) was 30 mg/kg bw/day. For the same compound, the Motor activity scores ([6]; males, 100 mg/kg bw/day, week 12, second half of 1-hour recording) was “slightly higher than those of controls”, the Findings ([6]; up to 100 mg/kg bw/day, 90 days) was “No test-article related findings” and the Findings [7] was “No maternal toxicity or effect on intrauterine growth up to 1000 mg/kg bw/day”. The “NOAEL of 100 mg/kg bw/day as multiple of estimated dietary exposure” value [8] was 1500 times and the “Chromosome aberration (in vitro), Result” value [9] was “Negative”.
